Measurements published in ChEMBL document CHEMBL3046601, “Synthesis and herbicidal activity of N,N-diethyl-3-(arylselenonyl)-1H-1,2,4-triazole-1-carboxamide” (2006).

How the values were obtained:
Assay type in all cases: functional
[1] = Herbicidal activity against semen euphorbiae assessed as inhibition of weed growth at 500 ug/mL measured 15 days post compound treatment by pot-culture method; conditions: 360 h; read-out: GI
Method in brief: (§1)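 Pot-culture assay on whole plants. Compounds were dissolved in toluene, diluted in water, and emulsified with a drop of Tween 80. Five parallel tests per compound, each compared with an untreated control, read as the ratio of growth inhibition. The 500 µg/mL level was the preliminary screen; the follow-up used 0.9375–15 µg/mL on cucumber, rice and semen euphorbiae.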

Cucumis sativus [2] = experiment: Herbicidal activity against Cucumis sativus jinyou 15 (cucumber) assessed as inhibition of weed growth at 500 ug/mL measured 15 days post compound treatment by pot-culture method; conditions: jinyou 15, 360 h, read-out: GI; method in brief: as §1
Echinochloa crus-galli [3] = experiment: Herbicidal activity against semen euphorbiae assessed as inhibition of weed growth at 15 ug/mL measured 15 days post compound treatment by pot-culture method; conditions: 360 h, read-out: GI; method in brief: as §1
Echinochloa crus-galli [4] = experiment: Herbicidal activity against semen euphorbiae assessed as inhibition of weed growth at 7.5 ug/mL measured 15 days post compound treatment by pot-culture method; conditions: 360 h, read-out: GI; method in brief: as §1
Echinochloa crus-galli [5] = experiment: Herbicidal activity against semen euphorbiae assessed as inhibition of weed growth at 3.75 ug/mL measured 15 days post compound treatment by pot-culture method; conditions: 360 h, read-out: GI; method in brief: as §1
Echinochloa crus-galli [6] = experiment: Herbicidal activity against semen euphorbiae assessed as inhibition of weed growth at 1.875 ug/mL measured 15 days post compound treatment by pot-culture method; conditions: 360 h, read-out: GI; method in brief: as §1
Echinochloa crus-galli [7] = experiment: Herbicidal activity against semen euphorbiae assessed as inhibition of weed growth at 0.9375 ug/mL measured 15 days post compound treatment by pot-culture method; conditions: 360 h, read-out: GI; method in brief: as §1
Oryza sativa [8] = experiment: Toxicity against Oryza sativa xiuanyou 63 (rice) assessed as growth inhibition at 15 ug/mL measured 15 days post compound treatment by pot-culture method; conditions: xiuanyou 63, 360 h, read-out: GI; method in brief: as §1
Oryza sativa [9] = experiment: Toxicity against Oryza sativa xiuanyou 63 (rice) assessed as growth inhibition at 3.75 ug/mL measured 15 days post compound treatment by pot-culture method; conditions: xiuanyou 63, 360 h, read-out: GI; method in brief: as §1
Oryza sativa [10] = experiment: Toxicity against Oryza sativa xiuanyou 63 (rice) assessed as growth inhibition at 7.5 ug/mL measured 15 days post compound treatment by pot-culture method; conditions: xiuanyou 63, 360 h, read-out: GI; method in brief: as §1
Oryza sativa [11] = experiment: Toxicity against Oryza sativa xiuanyou 63 (rice) assessed as growth inhibition at 0.9375 ug/mL measured 15 days post compound treatment by pot-culture method; conditions: xiuanyou 63, 360 h, read-out: GI; method in brief: as §1
Oryza sativa [12] = experiment: Toxicity against Oryza sativa xiuanyou 63 (rice) assessed as growth inhibition at 1.875 ug/mL measured 15 days post compound treatment by pot-culture method; conditions: xiuanyou 63, 360 h, read-out: GI; method in brief: as §1
Cucumis sativus [13] = experiment: Herbicidal activity against Cucumis sativus jinyou 15 (cucumber) assessed as inhibition of weed growth at […] measured 15 days post compound treatment by pot-culture method; conditions: jinyou 15, 360 h, read-out: GI; method in brief: as §1
Cucumis sativus [14] = experiment: Herbicidal activity against Cucumis sativus jinyou 15 (cucumber) assessed as inhibition of weed growth at 3.75 ug/mL measured 15 days post compound treatment by pot-culture method; conditions: jinyou 15, 360 h, read-out: GI; method in brief: as §1

SMILES	inhibition of growth at 500 µg/mL [1] [%]	inhibition of growth at 500 µg/mL (Cucumis sativus [2]) [%]	other results
CCN(CC)C(=O)n1cnc([Se](=O)(=O)c2cccc(C(F)(F)F)c2)n1	25.2	18.5	–
CCN(CC)C(=O)n1cnc([Se](=O)(=O)c2ccc(F)cc2F)n1	53.9	33.9	–
CCN(CC)C(=O)n1cnc([Se](=O)(=O)c2ccccc2)n1	4.18	8.75	–
CCN(CC)C(=O)n1cnc([Se](=O)(=O)c2ccc(F)c(Cl)c2)n1	39.6	10.7	–
CCN(CC)C(=O)n1cnc([Se](=O)(=O)c2ccc(F)c(F)c2)n1	44.3	44	–
CCN(CC)C(=O)n1cnc(S(=O)(=O)c2c(C)cc(C)cc2C)n1 [CAFENSTROLE]	100	100	inhibition of growth at 15 µg/mL (Echinochloa crus-galli [3]): 100%; inhibition of growth at 7.5 µg/mL (Echinochloa crus-galli [4]): 95.6%; inhibition of growth at 3.75 µg/mL (Echinochloa crus-galli [5]): 84.4%; inhibition of growth at 1.875 µg/mL (Echinochloa crus-galli [6]): 46.7%; inhibition of growth at 0.9375 µg/mL (Echinochloa crus-galli [7]): 17.8%; inhibition of growth at 15 µg/mL (Oryza sativa [8]): 100%; inhibition of growth at 3.75 µg/mL (Oryza sativa [9]): 47.2%; inhibition of growth at 7.5 µg/mL (Oryza sativa [10]): 72%; inhibition of growth at 0.9375 µg/mL (Oryza sativa [11]): 0%; inhibition of growth at 1.875 µg/mL (Oryza sativa [12]): 13.9%; inhibition of growth (Cucumis sativus [13]): 100%
CCN(CC)C(=O)n1cnc([Se](=O)(=O)c2c(C)cccc2C)n1	100	100	inhibition of growth at 7.5 µg/mL (Echinochloa crus-galli [4]): 88.9%; inhibition of growth at 7.5 µg/mL (Oryza sativa [10]): 2.8%; inhibition of growth at 3.75 µg/mL (Cucumis sativus [14]): 100%
CCN(CC)C(=O)n1cnc([Se](=O)(=O)c2ccc([N+](=O)[O-])cc2)n1	46.4	26.9	–
CCN(CC)C(=O)n1cnc([Se](=O)(=O)c2c(C)cc(C)cc2C)n1	100	100	inhibition of growth at 7.5 µg/mL (Echinochloa crus-galli [4]): 91.1%; inhibition of growth at 7.5 µg/mL (Oryza sativa [10]): 8.3%; inhibition of growth at 3.75 µg/mL (Cucumis sativus [14]): 100%
CCN(CC)C(=O)n1cnc([Se](=O)(=O)c2ccc(C(F)(F)F)c(Cl)c2)n1	45.6	15.3	–
CCN(CC)C(=O)n1cnc([Se](=O)(=O)c2ccc(C)cc2C)n1	51	42	–
CCN(CC)C(=O)n1cnc([Se](=O)(=O)c2ccc(OC)cc2)n1	63.9	30.3	–
CCN(CC)C(=O)n1cnc([Se](=O)(=O)c2ccc(Cl)cc2)n1	17	18.6	–
